Converted amounts (≈) assume the structure as drawn.
Tests used:
[1] = Stability in pH 7.4 solution assessed as half-life at 37 degC; type: physicochemical
[2] = Stability in pH 3.1 solution assessed as half-life at 37 degC; type: physicochemical
[3] = Stability in pH 1 solution assessed as half-life at 37 degC; type: physicochemical
[4] = Chemical stability of the compound in neutral pH solution; type: physicochemical
[5] = Chemical stability of the compound in acidic pH solution; type: physicochemical
Liver carboxylesterase [6] = biological target: T1, Liver carboxylesterase (Sus scrofa, UniProt Q29550); assay: Stability assessed as porcine liver esterase-mediated drug degradation by measuring compound remaining level in pH 7.4 potassium phosphate buffer at 10 uM incubated for 1 hr by LC/MS/MS; type: ADME, tissue-based; conditions: pig, read-out: Stability
T1 sequence (Q29550 whole entry): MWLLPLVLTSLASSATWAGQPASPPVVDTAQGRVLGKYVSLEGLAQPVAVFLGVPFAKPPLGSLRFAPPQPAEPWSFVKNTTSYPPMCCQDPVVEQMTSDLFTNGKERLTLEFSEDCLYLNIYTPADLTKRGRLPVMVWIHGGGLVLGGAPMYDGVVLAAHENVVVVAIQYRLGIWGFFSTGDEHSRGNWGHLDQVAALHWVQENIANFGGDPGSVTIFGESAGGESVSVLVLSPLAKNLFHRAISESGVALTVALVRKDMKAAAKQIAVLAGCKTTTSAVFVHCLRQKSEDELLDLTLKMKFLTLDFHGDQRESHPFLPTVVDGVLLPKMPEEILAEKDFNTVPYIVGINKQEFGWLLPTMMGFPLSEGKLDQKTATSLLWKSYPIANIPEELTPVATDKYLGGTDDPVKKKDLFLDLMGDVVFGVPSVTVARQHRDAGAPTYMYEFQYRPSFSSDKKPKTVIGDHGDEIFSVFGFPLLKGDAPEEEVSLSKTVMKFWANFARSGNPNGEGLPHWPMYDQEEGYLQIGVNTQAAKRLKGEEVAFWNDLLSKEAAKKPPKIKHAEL
Outline: (§1)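 Porcine liver esterase with substrate at 10 µM in 89 mM potassium phosphate pH 7.4, 37 °C. Reaction started by adding compound. Aliquots taken at 0, 15, 30 and 60 min and quenched with acetonitrile. After centrifugation at 4 °C, percent remaining quantified by LC/MS/MS.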

Liver carboxylesterase [7] = biological target: T1, Liver carboxylesterase; assay: Stability assessed as porcine liver esterase-mediated drug degradation by measuring compound remaining level in pH 7.4 potassium phosphate buffer at 10 uM incubated for 0.25 hrs by LC/MS/MS; type: ADME, tissue-based; conditions: pig, read-out: Stability; outline: as §1
[8] = Chemical stability of the compound in pH 7.4 potassium phosphate buffer at 10 uM incubated for 0.5 hrs by LC/MS/MS method; type: physicochemical; conditions: read-out: Stability
Outline: (§2)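 Compound at 10 µM in 89 mM potassium phosphate buffer, pH 7.4, 37 °C, incubated with or without porcine liver esterase; started by compound addition, aliquots at 0, 15, 30, 60 min, acetonitrile added, centrifuged at 4 °C, remaining compound measured by LC/MS/MS.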

[9] = Chemical stability of the compound in pH 7.4 potassium phosphate buffer at 10 uM incubated for 0.25 hrs by LC/MS/MS method; type: physicochemical; conditions: read-out: Stability; outline: as §2
[10] = Chemical stability of the compound in pH 7.4 potassium phosphate buffer at 10 uM incubated for 1 hr by LC/MS/MS method; type: physicochemical; conditions: read-out: Stability; outline: as §2
Caco-2 [11] = assay: Drug level in apical side of human Caco2 cells incubated at 37 degC for 2 hrs; type: ADME, cell-based; conditions: caco-2, 2 h
Outline: (§3)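 Compounds loaded on apical side of Caco-2 monolayers and incubated at 37 °C for 2 h; prodrug, intermediate and parent measured on apical and basal sides.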

Liver carboxylesterase [12] = biological target: T1, Liver carboxylesterase; assay: Stability assessed as porcine liver esterase-mediated drug degradation by measuring compound remaining level in pH 7.4 potassium phosphate buffer at 10 uM incubated for 0.5 hrs by LC/MS/MS; type: ADME, tissue-based; conditions: pig, read-out: Stability; outline: as §1
[13] = Cmax in Sprague-Dawley rat at 1 mg/kg, po after 24 hrs by LC/MS/MS method; type: ADME, organism-based; design: dose 1 mg/kg, route oral; conditions: in vivo
[14] = Cmax in Sprague-Dawley rat at 100 mg/kg, po after 24 hrs by LC/MS/MS method; type: ADME, organism-based; design: dose 100 mg/kg, route oral; conditions: in vivo
[15] = AUC in Sprague-Dawley rat at 100 mg/kg, po after 24 hrs by LC/MS/MS method; type: ADME, organism-based; design: time < 24 hr, dose 100 mg/kg, route oral; conditions: in vivo
Rattus norvegicus [16] = assay: Bioavailability in Sprague-Dawley rat at 100 mg/kg, po after 24 hrs by LC/MS/MS method; type: ADME, organism-based; conditions: in vivo
[17] = Bioavailability in Sprague-Dawley rat at 1 mg/kg, po after 24 hrs by LC/MS/MS method; type: ADME, organism-based; conditions: in vivo
Rattus norvegicus [18] = assay: Inhibition of LPS-induced TNFalpha level in Lewis rat at 0.03 to 10 mg/kg, po dosed 1 hr before LPS challenge and measured 90 mins post LPS challenge by ELISA method; type: functional
Outline: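 Male Lewis rats (200-250 g) dosed orally 1 h before IP injection of 10ug E. coli O111:B4 LPS in 1.0 mL sterile saline; prodrug as suspension in 0.75% Methocel, 0.1% Tween 80, parent in PEG 300, controls given vehicle. Blood taken 90 min after LPS; serum TNF measured by ELISA; ED50 expressed as parent equivalent.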

[19] = Cmax in Sprague-Dawley rat at 10 mg/kg, po after 24 hrs by LC/MS/MS method; type: ADME, organism-based; design: dose 10 mg/kg, route oral; conditions: in vivo
[20] = Solubility in pH 1.2 solution; conditions: buffer
[21] = Bioavailability in cynomolgus monkey at 10 mg/kg, po after 24 hrs by LC/MS/MS method; type: ADME, organism-based, Macaca fascicularis; conditions: in vivo
Rattus norvegicus [22] = assay: Inhibition of paw swelling in Lewis rat adjuvant arthritis model assessed as reduction in hind paw volume at 3 mg/kg, po bid beginning on day 11 post adjuvant challenge by volume displacement plethysmometry method relative to control; type: functional; conditions: 264 h
Outline: (§4)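 Male Lewis rats given complete Freund's adjuvant on day 1; from day 11 compounds dosed orally BID in 0.5 mL vehicle (prodrug as aqueous suspension in 0.75% Methocel, 0.1% Tween 80; parent in PEG 300). Paw volume measured 3 times per week for rest of study; paw swelling inhibition reported.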

[23] = AUC in Sprague-Dawley rat at 1 mg/kg, po after 24 hrs by LC/MS/MS method; type: ADME, organism-based; design: time < 24 hr, dose 1 mg/kg, route oral; conditions: in vivo
[24] = AUC (0 to 24 hrs) in Lewis rat adjuvant arthritis model at 3 mg/kg, po bid beginning on day 11 post adjuvant challenge; type: ADME, organism-based; design: dose 3 mg/kg, time < 24 hr, route oral; conditions: in vivo
[25] = Cmax in cynomolgus monkey at 10 mg/kg, po after 24 hrs by LC/MS/MS method; type: ADME, organism-based, Macaca fascicularis; design: dose 10 mg/kg, route oral; conditions: in vivo
Caco-2 [26] = assay: Drug level in basal side of human Caco2 cells assessed as BMS-582949 level incubated at 37 degC for 2 hrs; type: ADME, cell-based; conditions: caco-2, 2 h; outline: as §3
[27] = AUC (0 to 24 hrs) in Lewis rat adjuvant arthritis model at 1 mg/kg, po bid beginning on day 11 post adjuvant challenge; type: ADME, organism-based; design: dose 1 mg/kg, time < 24 hr, route oral; conditions: in vivo
[28] = Bioavailability in Sprague-Dawley rat at 10 mg/kg, po after 24 hrs by LC/MS/MS method; type: ADME, organism-based; conditions: in vivo
Caco-2 [29] = assay: Drug level in apical side of human Caco2 cells assessed as BMS-582949 level incubated at 37 degC for 2 hrs; type: ADME, cell-based; conditions: caco-2, 2 h; outline: as §3
Rattus norvegicus [30] = assay: Inhibition of paw swelling in Lewis rat adjuvant arthritis model assessed as reduction in hind paw volume at 1 mg/kg, po bid beginning on day 11 post adjuvant challenge by volume displacement plethysmometry method relative to control; type: functional; conditions: 264 h; outline: as §4
[31] = Solubility in pH 6.5 solution; conditions: buffer
[32] = AUC in Sprague-Dawley rat at 10 mg/kg, po after 24 hrs by LC/MS/MS method; type: ADME, organism-based; design: time < 24 hr, dose 10 mg/kg, route oral; conditions: in vivo
[33] = AUC in cynomolgus monkey at 10 mg/kg, po after 24 hrs by LC/MS/MS method; type: ADME, organism-based, Macaca fascicularis; design: dose 10 mg/kg, time < 24 hr, route oral; conditions: in vivo
[34] = Chemical Stability of the compound in pH 1 solution; type: physicochemical; conditions: buffer

SMILES: CCCNC(=O)c1cn2ncnc(N(COP(=O)([O-])O)c3cc(C(=O)NC4CC4)ccc3C)c2c1C.[Na+]
- half-life [1]: 20 h
- half-life [2]: < 0.25 h
- half-life [3]: < 0.25 h

SMILES: CCCN(C(=O)OCOC(=O)/C=C/C(=O)O)C(=O)c1cn2ncnc(Nc3cc(C(=O)NC4CC4)ccc3C)c2c1C
- Stability [4]: Stable
- Stability [5]: Stable

SMILES: CCCN(C(=O)OCOC(=O)Cc1ccc(O)cc1)C(=O)c1cn2ncnc(Nc3cc(C(=O)NC4CC4)ccc3C)c2c1C
- remaining at 1 h, 10 µM (Liver carboxylesterase [6]): 5.8%
- remaining at 0.25 h, 10 µM (Liver carboxylesterase [7]): 8.2%
- remaining at 0.5 h, 10 µM [8]: 93%
- remaining at 0.25 h, 10 µM [9]: 100%
- remaining at 1 h, 10 µM [10]: 75%
- Drug uptake (Caco-2 [11]): Active
- remaining at 0.5 h, 10 µM (Liver carboxylesterase [12]): 6.9%

SMILES: CCCNC(=O)c1cn2ncnc(Nc3cc(C(=O)NC4CC4)ccc3C)c2c1C [BMS-582949]
- Cmax [13]: 800 nM
- Cmax [14]: 3000 nM
- AUC at 24 h [15]: 3 µM·h
- F (Rattus norvegicus [16]): 4.3%
- bioavailability [17]: 55%
- ED50 (Rattus norvegicus [18]): 0.88 mg
- Cmax [19]: 4300 nM
- solubility [20]: 280 µg/mL (≈ 689 µM)
- bioavailability [21]: 16%
- inhibition in vivo at 3 mg/kg (Rattus norvegicus [22]): 35%
- AUC at 24 h [23]: 4.2 µM·h
- AUC at 24 h [24]: 25.3 µM·h
- Cmax [25]: 1000 nM
- Drug uptake (Caco-2 [26]): Active
- AUC at 24 h [27]: 6.7 µM·h
- bioavailability [28]: 31%
- Drug uptake (Caco-2 [29]): Active
- inhibition in vivo at 1 mg/kg (Rattus norvegicus [30]): 27%
- solubility [31]: 3 µg/mL (≈ 7.38 µM)
- AUC at 24 h [32]: 23 µM·h
- AUC at 24 h [33]: 7.6 µM·h

SMILES: CCCN(C(=O)OCOP(=O)(O)O)C(=O)c1cn2ncnc(Nc3cc(C(=O)NC4CC4)ccc3C)c2c1C
- Stability [4]: Unstable
- Stability [34]: Stable

SMILES: CCCN(COP(=O)(O)O)C(=O)c1cn2ncnc(Nc3cc(C(=O)NC4CC4)ccc3C)c2c1C.CCN(C(C)C)C(C)C
- half-life [1]: 54 h
- half-life [2]: < 0.25 h
- half-life [3]: < 0.25 h

SMILES: CCCNC(=O)c1cn2ncnc(Nc3cc(C(=O)N(COP(=O)(O)O)C4CC4)ccc3C)c2c1C.CCN(C(C)C)C(C)C
- half-life [1]: 257 h
- half-life [2]: < 0.25 h
- half-life [3]: < 0.25 h

— ChEMBL document CHEMBL3621120, “Discovery of ((4-(5-(Cyclopropylcarbamoyl)-2-methylphenylamino)-5-methylpyrrolo[1,2-f][1,2,4]triazine-6-carbonyl)(propyl)carbamoyloxy)methyl-2-(4-(phosphonooxy)phenyl)acetate (BMS-751324), a Clinical Prodrug of p38α MAP Kinase Inhibitor” (J Med Chem, 2015)
